From ChEMBL document CHEMBL2177040, “Down-regulation of the human VEGF gene expression by perylene monoimide derivatives” (Bioorg Med Chem Lett, 2012)
Activity calls are given as the source filed them. The calls are words filed in the database; no cut-off is given here.

Tests used:
Nucleic Acid [1] = assay: Binding affinity to VEGF quadruplex DNA in human A549 cells assessed as downregulation of VEGF protein level at 3.1 to 50 uM after 24 hrs by Western blot analysis; assay type: cell-based
Procedure, shortened: (§1)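 A549 cells (3.0 × 10^5) exposed to a range of compound concentrations for 24 h. Lysate proteins separated by SDS-PAGE and blotted with rabbit polyclonal VEGF antibody, then HRP-conjugated goat anti-rabbit IgG. Top concentrations chosen from cytotoxicity data.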

Nucleic Acid [2] = assay: Binding affinity to VEGF quadruplex DNA in human A549 cells assessed as downregulation of VEGF121 mRNA expression at 50 uM after 24 hrs by semi-quantitative RT-PCR analysis; assay type: cell-based
Procedure, shortened: (§2)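 A549 cells (3.0 × 10^5) treated 24 h. Total RNA extracted and reverse-transcribed; cDNA amplified with gene-specific primers, with cycle number set so that product intensity tracks cDNA amount. Both VEGF bands quantified by scan densitometry and normalised to GAPDH; three separate experiments.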

[3] = Inhibition of DNA polymerase at > 1 uM
Procedure, shortened: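 Klenow polymerase stop assay. Template VT-66 (100 nM) and FAM-primer P16 (100 nM) with twofold-diluted compound in 10 mM Tris-HCl pH 7.4, denatured 95 °C 5 min, slow-cooled to 37 °C. Extension started with dNTPs, 3 mM MgCl2 and Klenow fragment (1 unit), 37 °C 30 min. Products on 12% denaturing PAGE; stopped/total extended ratio plotted.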

Nucleic Acid [4] = assay: Binding affinity to VEGF quadruplex DNA in human A549 cells assessed as downregulation of VEGF protein level at 0.2 to 2.8 uM after 24 hrs by Western blot analysis; assay type: cell-based; procedure, shortened: as §1
Nucleic Acid [5] = assay: Binding affinity to VEGF V32G-double stranded DNA at 1 to 32 uM after 10 hrs by polyacrylamide electrophoresis; assay type: nucleic-acid assay
Procedure, shortened: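 FAM-labeled VEGF G-rich strand (V32G, 2 µM) plus complementary C-rich strand (2 µM) with twofold-diluted compound in Tris-HCl pH 7.4, 100 mM KCl. Denatured 95 °C 5 min, slow-cooled to 55 °C, held 10 h, then rapidly cooled to 4 °C. Separated on 16% native PAGE with 50 mM KCl (4 °C, 350 V, 10 h); duplex vs monomeric quadruplex bands imaged.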

Nucleic Acid [6] = assay: Binding affinity to VEGF quadruplex DNA in human A549 cells assessed as downregulation of VEGF165 mRNA expression at 50 uM after 24 hrs by semi-quantitative RT-PCR analysis; assay type: cell-based; procedure, shortened: as §2
Nucleic Acid [7] = assay: Binding affinity to VEGF VT-66-G-quadruplex DNA after 30 mins by DNA polymerase stop assay; assay type: nucleic-acid assay
Procedure, shortened: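 Polymerase stop: compound (twofold dilution) with template VT-66 (100 nM) and FAM-labelled primer P16 (100 nM) in 10 mM Tris-HCl pH 7.4, denatured 95 °C 5 min, slow-cooled to 37 °C. Extension started with dNTPs, 3 mM MgCl2 and Klenow fragment (1 unit), 37 °C 30 min. Resolved on 12% denaturing PAGE; stopped/(stopped+full-length) ratio plotted against concentration.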

A549 [8] = assay: Cytotoxicity against human A549 cells assessed as cell viability after 72 hrs by SRB assay; assay type: functional, cell-based; conditions: A549, 72 h
Procedure, shortened: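 Sulforhodamine B colorimetric assay on A549 cells. IC50 derived from the concentration versus percent growth inhibition curve. Mean ± standard deviation of three independent experiments, each in triplicate.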

[9] = Solubility of the compound in Tris-HCl buffer at 40 uM at pH 7.4 after 1 to 72 hrs by spectroscopic analysis in absence of DNA; assay type: physicochemical; conditions: pH 7.4, 40 µM
Procedure, shortened: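 Compound at 40 µM in 10 mM Tris-HCl pH 7.4 with 100 mM KCl, without DNA. Visible absorbance spectra recorded at 0, 8 and 72 h.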

A549 [10] = assay: Downregulation of GAPDH mRNA expression in human A549 cells at 0.75 to 6 uM after 24 hrs by semi-quantitative RT-PCR analysis; assay type: functional, cell-based
Procedure, shortened: (§3)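 A549 cells (3.0 × 10^5) treated 24 h at graded compound concentrations; RNA reverse-transcribed and GAPDH cDNA amplified by gene-specific PCR at a cycle number chosen for linear signal, with band intensity by semi-quantitative gel read-out.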

Nucleic Acid [11] = assay: Binding affinity to Bcl2 quadruplex DNA in human A549 cells assessed as downregulation of Bcl2 mRNA expression in human A549 cells after 24 hrs by semi-quantitative RT-PCR analysis; assay type: cell-based
Nucleic Acid [12] = assay: Binding affinity to VEGF quadruplex DNA in human A549 cells assessed as downregulation of VEGF121 mRNA expression after 24 hrs by semi-quantitative RT-PCR analysis; assay type: cell-based
Procedure, shortened: (§4)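 A549 cells (3.0 × 10^5) exposed to a range of compound concentrations for 24 h; total RNA reverse-transcribed and cDNA amplified with gene-specific primers at a cycle number chosen per gene for linear signal. VEGF bands quantified by densitometry, normalized to GAPDH; three separate experiments.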

[13] = Solubility of the compound in Tris-HCl buffer at 40 uM at pH 7.4 after 1 to 72 hrs by spectroscopic analysis in presence of VEGF quadruplex; assay type: physicochemical; conditions: pH 7.4, 40 µM
Procedure, shortened: (§5)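 Visible absorbance spectra of compound (40 µM) in 10 mM Tris-HCl pH 7.4 with 100 mM KCl, without DNA, with preformed VEGF quadruplex (20 µM V32G), or with salmon sperm duplex DNA matched in absorbance to the quadruplex; recorded at 0, 8 and 72 h incubation.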

Nucleic Acid [14] = assay: Binding affinity to VEGF quadruplex DNA in human A549 cells assessed as downregulation of VEGF mRNA expression after 24 hrs by semi-quantitative RT-PCR analysis; assay type: cell-based; procedure, shortened: as §4
A549 [15] = assay: Downregulation of COX2 mRNA expression in human A549 cells at 0.75 to 6 uM after 24 hrs by semi-quantitative RT-PCR analysis; assay type: functional, cell-based
Nucleic Acid [16] = assay: Binding affinity to VEGF V32G-G-quadruplex DNA at 1 to 32 uM after 10 hrs by polyacrylamide electrophoresis; assay type: nucleic-acid assay
Procedure, shortened: (§6)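 Duplex/G-quadruplex competition: FAM-labelled G-rich strand V32G (2 µM) plus complementary C-rich strand (2 µM) with twofold-diluted compound in Tris-HCl pH 7.4, 100 mM KCl; denatured 95 °C 5 min, slow-cooled to 55 °C and held 10 h, then rapidly cooled to 4 °C. Products resolved on 16% native PAGE containing 50 mM KCl (4 °C, 350 V, 10 h); duplex vs monomeric quadruplex bands imaged.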

A549 [17] = assay: Downregulation of Max mRNA expression in human A549 cells at 0.75 to 6 uM after 24 hrs by semi-quantitative RT-PCR analysis; assay type: functional, cell-based
Nucleic Acid [18] = assay: Binding affinity to VEGF quadruplex DNA in human A549 cells assessed as downregulation of VEGF165 mRNA expression after 24 hrs by semi-quantitative RT-PCR analysis; assay type: cell-based; procedure, shortened: as §4
[19] = Solubility of the compound in Tris-HCl buffer at 40 uM at pH 7.4 after 1 to 72 hrs by spectroscopic analysis in presence of salmon sperm DNA duplex; assay type: physicochemical; conditions: pH 7.4, 40 µM; procedure, shortened: as §5
Nucleic Acid [20] = assay: Binding affinity to c-Myc quadruplex DNA in human A549 cells assessed as downregulation of c-Myc mRNA expression after 24 hrs by semi-quantitative RT-PCR analysis; assay type: cell-based
Nucleic Acid [21] = assay: Binding affinity to VEGF quadruplex DNA at 40 uM after 1 to 72 hrs by spectroscopic analysis; assay type: nucleic-acid assay; procedure, shortened: as §5
A549 [22] = assay: Downregulation of GAPDH mRNA expression in human A549 cells at 3 to 24 uM after 24 hrs by semi-quantitative RT-PCR analysis; assay type: functional, cell-based; procedure, shortened: as §3
A549 [23] = assay: Downregulation of Max mRNA expression in human A549 cells at 3 to 24 uM after 24 hrs by semi-quantitative RT-PCR analysis; assay type: functional, cell-based
Nucleic Acid [24] = assay: Binding affinity to VEGF quadruplex DNA in human A549 cells assessed as downregulation of VEGF protein level after 24 hrs by Western blot analysis; assay type: cell-based
Procedure, shortened: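 A549 cells (3.0 × 10^5) treated with a range of compound concentrations for 24 h; lysate proteins separated by SDS-PAGE and blotted with rabbit polyclonal anti-VEGF, detected with HRP-conjugated goat anti-rabbit IgG.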

A549 [25] = assay: Downregulation of COX2 mRNA expression in human A549 cells at 3 to 24 uM after 24 hrs by semi-quantitative RT-PCR analysis; assay type: functional, cell-based
HCT-15 = assay: Cytotoxicity against human HCT15 cells assessed as cell viability after 72 hrs by SRB assay; assay type: functional, cell-based; conditions: HCT-15, 72 h
Nucleic Acid [26] = assay: Binding affinity to VEGF quadruplex DNA in human HeLa cells assessed as downregulation of VEGF mRNA expression at 0.75 to 6 uM after 24 hrs by semi-quantitative RT-PCR analysis; assay type: cell-based
Nucleic Acid [27] = assay: Binding affinity to VEGF quadruplex DNA in human HCT15 cells assessed as downregulation of VEGF mRNA expression at 0.75 to 6 uM after 24 hrs by semi-quantitative RT-PCR analysis; assay type: cell-based; conditions: HCT-15
Nucleic Acid [28] = assay: Binding affinity to VEGF V32G-G-quadruplex DNA after 10 hrs by polyacrylamide electrophoresis; assay type: nucleic-acid assay; procedure, shortened: as §6
MCF7 = assay: Cytotoxicity against human MCF7 cells assessed as cell viability after 72 hrs by SRB assay; assay type: functional, cell-based; conditions: MCF7, 72 h
HeLa = assay: Cytotoxicity against human HeLa cells assessed as cell viability after 72 hrs by SRB assay; assay type: functional, cell-based
[29] = Solubility of the compound in Tris-HCl buffer at 40 uM at pH 7.4 after 72 hrs by spectroscopic analysis in absence of DNA; assay type: physicochemical; conditions: pH 7.4, 72 h; procedure, shortened: as §5
Nucleic Acid [30] = assay: Binding affinity to VEGF quadruplex DNA in human MCF7 cells assessed as downregulation of VEGF mRNA expression at 0.75 to 6 uM after 24 hrs by semi-quantitative RT-PCR analysis; assay type: cell-based

| SMILES | Activity (Nucleic Acid [1]) | Activity (Nucleic Acid [4]) | Activity (Nucleic Acid [7]) | IC50 (A549 [8]) | solubility [9] | Activity (A549 [10]) | Activity (Nucleic Acid [11]) | Activity (Nucleic Acid [12]) | solubility [13] | Activity (Nucleic Acid [14]) | Activity (A549 [15]) | Activity (Nucleic Acid [16]) | Activity (A549 [17]) | Activity (Nucleic Acid [18]) | solubility [19] | Activity (Nucleic Acid [20]) | Activity (Nucleic Acid [21]) | Activity (Nucleic Acid [24]) | also measured |
| --- | --- | --- | --- | --- | --- | --- | --- | --- | --- | --- | --- | --- | --- | --- | --- | --- | --- | --- | --- |
| C[n+]1ccc(-c2c3nc(c(-c4cc[n+](C)cc4)c4ccc([nH]4)c(-c4cc[n+](C)cc4)c4ccc([nH]4)c(-c4cc[n+](C)cc4)c4nc2C=C4)C=C3)cc1 [TMPYP4] | inactive | inactive | Dose-dependent effect | 43.1 µM | – | – | – | – | – | – | – | – | – | – | – | – | – | – | Activity (Nucleic Acid [2]): inactive; inhibition [3]: Active; Activity (Nucleic Acid [5]): Active; Activity (Nucleic Acid [6]): inactive |
| CC[N+](C)(CC)CCN1C(=O)c2ccc3c4cccc5cccc(c6ccc(c2c36)C1=O)c54.Cc1ccc(S(=O)(=O)[O-])cc1 | inactive | inactive | Dose-dependent effect | 3.2 µM | Insoluble | inactive | Dose-dependent effect | Dose-dependent effect | soluble | Dose-dependent effect | inactive | Active | inactive | Dose-dependent effect | soluble | Dose-dependent effect | – | – | – |
| O=C1c2ccc3c4ccc5c6c(ccc(c7ccc(c2c37)C(=O)N1CCN1CCCCC1)c64)C(=O)N(CCN1CCCCC1)C5=O | – | – | Dose-dependent effect | 52.4 µM | Insoluble | – | Dose-dependent effect | Dose-dependent effect | soluble | Dose-dependent effect | – | Active | – | Dose-dependent effect | soluble | Dose-dependent effect | Active | Dose-dependent effect | Activity (A549 [22]): inactive; Activity (A549 [23]): inactive; Activity (A549 [25]): inactive |
| CCN(CC)CCN1C(=O)c2ccc3c4cccc5c(N6CCNCC6)ccc(c6ccc(c2c36)C1=O)c54 | – | – | Dose-dependent effect | 4 µM | – | inactive | Dose-dependent effect | Dose-dependent effect | soluble | Dose-dependent effect | inactive | – | inactive | Dose-dependent effect | soluble | Dose-dependent effect | inactive | Dose-dependent effect | IC50 (HCT-15): 4.7 µM; Activity (Nucleic Acid [26]): Active; Activity (Nucleic Acid [27]): Active; Activity (Nucleic Acid [28]): Active; IC50 (MCF7): 5.5 µM; IC50 (HeLa): 3 µM; solubility [29]: soluble; Activity (Nucleic Acid [30]): Active |
